Reference: ChEMBL document CHEMBL5038571, “Design and Synthesis of EZH2-Based PROTACs to Degrade the PRC2 Complex for Targeting the Noncatalytic Activity of EZH2” (J Med Chem, 2021)
Active and inactive are the calls of the source. The rule behind the calls is not given here.

Assays:
[1] = target: T1, Protein cereblon/Histone-lysine N-methyltransferase EZH2 (Homo sapiens) (UniProt Q15910+Q96SW2); assay: PROTAC activity at CRBN E3 ligase/EZH2 in PRC2 complex in human DU-145 cells assessed as induction of SUZ12 degradation by measuring reduction in SUZ12 protein level at 1 uM incubated for 48 hrs by Western blot analysis; assay type: cell-based
Procedure, shortened: (§1)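 Cancer cell lines exposed to 1 μM compound for 48 h. Lysates immunoblotted (SDS-PAGE, nitrocellulose, 5% milk block, primary antibody overnight at 4 °C) for EZH2, SUZ12, EED, RbAp48 and H3K27me3. Bands quantified by densitometry and normalized to GAPDH.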

[2] = target: T1, Protein cereblon/Histone-lysine N-methyltransferase EZH2 (Homo sapiens); assay: PROTAC activity at CRBN E3 ligase/EZH2 in PRC2 complex in human WSUDLCL2 cells assessed as induction of EZH2 degradation by measuring reduction in EZH2 protein level at 1 uM measured up to 2 hrs by Western blot analysis; assay type: cell-based; conditions: time hrs <=2
[3] = target: T1, Protein cereblon/Histone-lysine N-methyltransferase EZH2 (Homo sapiens); assay: PROTAC activity at CRBN E3 ligase/EZH2 in PRC2 complex in human SK-OV-3 cells assessed as reduction in H3K27me3 level at 1 uM incubated for 48 hrs by Western blot analysis; assay type: cell-based
Procedure, shortened: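 Cells cultured in DMEM or RPMI 1640 with 10% FBS and 1% penicillin-streptomycin, 37 °C, 5% CO2; exposed to 1 μM compound for 48 h. Lysates run on SDS-PAGE and transferred to nitrocellulose. Blocked 2 h in 5% skim milk, primary antibody overnight at 4 °C, then secondary antibody. Chemiluminescent detection of PRC2 subunits and H3K27me3.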

WSUDLCL2 [4] = assay: Effect on Histone H3 methylation in human WSUDLCL2 cells assessed as reduction in H3K27me1 levels at upto 10 uM incubated for 48 hrs by Western blot analysis; assay type: functional, cell-based; conditions: dose microM <=10, time 48.0 hrs
Procedure, shortened: (§2)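 Lysates run on SDS-PAGE and transferred to nitrocellulose. Membranes blocked with 5% skim milk for 2 h, primary antibody applied overnight at 4 °C, then secondary antibody and chemiluminescent detection of histone H3 methylation marks.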

[5] = target: T1, Protein cereblon/Histone-lysine N-methyltransferase EZH2 (Homo sapiens); assay: PROTAC activity at CRBN E3 ligase/EZH2 in PRC2 complex in human WSUDLCL2 cells assessed as induction of RbAp48 degradation incubated for 48 hrs by Western blot analysis; assay type: cell-based; conditions: dose 1-10 µM
[6] = target: T1, Protein cereblon/Histone-lysine N-methyltransferase EZH2 (Homo sapiens); assay: PROTAC activity at CRBN E3 ligase/EZH2 in PRC2 complex in human WSUDLCL2 cells assessed as induction of RbAp48 degradation at 1 uM measured up to 2 hrs by Western blot analysis; assay type: cell-based; conditions: time hrs <=2
[7] = target: T1, Protein cereblon/Histone-lysine N-methyltransferase EZH2 (Homo sapiens); assay: PROTAC activity at CRBN E3 ligase/EZH2 in PRC2 complex in human WSUDLCL2 cells assessed as downregulation of SUZ12 expression at 1 uM pretreated with EED226 for 4 hrs followed by compound addition and measured after 48 hrs by Western blot analysis; assay type: cell-based
Procedure, shortened: (§3)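 WSU-DLCL-2 cells pretreated 4 h with the named inhibitor, then compound added and incubated a further 48 h. EZH2, SUZ12, EED and RbAp48 measured by western blot (nitrocellulose transfer, skim-milk block, primary antibody overnight at 4 °C, chemiluminescent detection).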

[8] = target: T1, Protein cereblon/Histone-lysine N-methyltransferase EZH2 (Homo sapiens); assay: PROTAC activity at CRBN E3 ligase/EZH2 in PRC2 complex in human WSUDLCL2 cells assessed as downregulation of RbAp48 expression at 1 uM pretreated with MG-132 for 4 hrs followed by compound addition and measured after 48 hrs by Western blot analysis; assay type: cell-based; procedure, shortened: as §3
Pfeiffer [9] = assay: Upregulation of TNFRSF21 mRNA expression in human Pfeiffer cells at 1 uM incubated for 48 hrs by qRT-PCR analysis; assay type: functional, cell-based
Procedure, shortened: (§4)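 WSU-DLCL-2 or Pfeiffer cells treated 48 h. Trizol RNA extraction, reverse transcription, SYBR qPCR (95 °C 30 s; 40 cycles of 95 °C 6 s, 60 °C 20 s). mRNA normalized to DMSO-treated cells; mean ± SD of three independent experiments, t-test.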

WSUDLCL2 [10] = assay: Upregulation of CDKN2A mRNA expression in human WSUDLCL2 cells at 1 uM incubated for 48 hrs by qRT-PCR analysis; assay type: functional, cell-based; procedure, shortened: as §4
[11] = target: T1, Protein cereblon/Histone-lysine N-methyltransferase EZH2 (Homo sapiens); assay: PROTAC activity at CRBN E3 ligase/EZH2 in PRC2 complex in human DU-145 cells assessed as induction of EED degradation by measuring reduction in EED protein level at 1 uM incubated for 48 hrs by Western blot analysis; assay type: cell-based; procedure, shortened: as §1
[12] = target: T1, Protein cereblon/Histone-lysine N-methyltransferase EZH2 (Homo sapiens); assay: PROTAC activity at CRBN E3 ligase/EZH2 in PRC2 complex in human WSUDLCL2 cells assessed as downregulation of EED expression at 1 uM pretreated with MG-132 for 4 hrs followed by compound addition and measured after 48 hrs by Western blot analysis; assay type: cell-based; procedure, shortened: as §3
Pfeiffer [13] = assay: Upregulation of TXINP mRNA expression in human Pfeiffer cells at 1 uM incubated for 48 hrs by qRT-PCR analysis; assay type: functional, cell-based; procedure, shortened: as §4
NCI-H1299 = assay: Downregulation of TACC3 mRNA expression in human NCI-H1299 cells at 10 uM incubated for 48 hrs by qRT-PCR analysis; assay type: functional, cell-based
Procedure, shortened: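 Cells treated 48 h. Total RNA extracted with Trizol, reverse-transcribed, and SYBR RT-qPCR run: 95 °C 30 s, then 40 cycles of 95 °C 6 s and 60 °C 20 s. mRNA normalized to the DMSO-treated group. Mean SD of three independent experiments, t-test versus DMSO.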

WSUDLCL2 [14] = assay: Inhibition of PRC2 in human WSUDLCL2 cells assessed as suppression H3K27 trimethylation at 10 uM incubated for 48 hrs by Western blot analysis; assay type: cell-based; procedure, shortened: as §2
[15] = target: T1, Protein cereblon/Histone-lysine N-methyltransferase EZH2 (Homo sapiens); assay: PROTAC activity at CRBN E3 ligase/EZH2 in PRC2 complex in human WSUDLCL2 cells assessed as reduction in H3K27me3 level at 10 uM incubated for 48 hrs by Western blot analysis; assay type: cell-based
[16] = target: T1, Protein cereblon/Histone-lysine N-methyltransferase EZH2 (Homo sapiens); assay: PROTAC activity at CRBN E3 ligase/EZH2 in PRC2 complex in human WSUDLCL2 cells assessed as downregulation of SUZ12 expression at 1 uM pretreated with MG-132 for 4 hrs followed by compound addition and measured after 48 hrs by Western blot analysis; assay type: cell-based; procedure, shortened: as §3
[17] = target: T1, Protein cereblon/Histone-lysine N-methyltransferase EZH2 (Homo sapiens); assay: PROTAC activity at CRBN E3 ligase/EZH2 in PRC2 complex in human WSUDLCL2 cells assessed as downregulation of SUZ12 expression at 1 uM pretreated with MLN4924 for 4 hrs followed by compound addition and measured after 48 hrs by Western blot analysis; assay type: cell-based; procedure, shortened: as §3
[18] = target: T1, Protein cereblon/Histone-lysine N-methyltransferase EZH2 (Homo sapiens); assay: PROTAC activity at CRBN E3 ligase/EZH2 in PRC2 complex in human WSUDLCL2 cells assessed as downregulation of RbAp48 expression at 1 uM pretreated with lenalidomide for 4 hrs followed by compound addition and measured after 48 hrs by Western blot analysis; assay type: cell-based; procedure, shortened: as §3
[19] = target: T1, Protein cereblon/Histone-lysine N-methyltransferase EZH2 (Homo sapiens); assay: PROTAC activity at CRBN E3 ligase/EZH2 in PRC2 complex in human WSUDLCL2 cells assessed as induction of EED degradation at 1 uM measured up to 2 hrs by Western blot analysis; assay type: cell-based; conditions: time hrs <=2

T1 sequence (Q15910 whole entry, looked up): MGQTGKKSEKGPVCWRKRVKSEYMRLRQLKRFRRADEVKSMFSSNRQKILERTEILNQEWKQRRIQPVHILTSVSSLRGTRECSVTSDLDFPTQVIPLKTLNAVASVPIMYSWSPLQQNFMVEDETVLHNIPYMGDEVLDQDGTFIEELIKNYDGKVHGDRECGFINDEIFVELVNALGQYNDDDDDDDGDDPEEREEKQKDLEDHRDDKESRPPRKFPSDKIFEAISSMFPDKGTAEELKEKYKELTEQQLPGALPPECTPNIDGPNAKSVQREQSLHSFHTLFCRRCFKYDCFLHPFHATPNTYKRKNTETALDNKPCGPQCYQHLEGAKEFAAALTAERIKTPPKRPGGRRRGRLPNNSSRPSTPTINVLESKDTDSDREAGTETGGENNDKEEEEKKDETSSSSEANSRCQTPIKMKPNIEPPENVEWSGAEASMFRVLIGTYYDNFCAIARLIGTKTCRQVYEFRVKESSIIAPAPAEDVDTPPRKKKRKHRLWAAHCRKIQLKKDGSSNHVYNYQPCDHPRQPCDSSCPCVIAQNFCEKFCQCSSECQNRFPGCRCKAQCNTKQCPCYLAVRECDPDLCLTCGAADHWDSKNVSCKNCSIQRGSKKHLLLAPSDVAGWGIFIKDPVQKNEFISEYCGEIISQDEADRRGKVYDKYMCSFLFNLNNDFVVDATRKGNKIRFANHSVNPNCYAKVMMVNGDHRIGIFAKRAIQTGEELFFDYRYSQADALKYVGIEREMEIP
T1 sequence (Q96SW2 whole entry, looked up): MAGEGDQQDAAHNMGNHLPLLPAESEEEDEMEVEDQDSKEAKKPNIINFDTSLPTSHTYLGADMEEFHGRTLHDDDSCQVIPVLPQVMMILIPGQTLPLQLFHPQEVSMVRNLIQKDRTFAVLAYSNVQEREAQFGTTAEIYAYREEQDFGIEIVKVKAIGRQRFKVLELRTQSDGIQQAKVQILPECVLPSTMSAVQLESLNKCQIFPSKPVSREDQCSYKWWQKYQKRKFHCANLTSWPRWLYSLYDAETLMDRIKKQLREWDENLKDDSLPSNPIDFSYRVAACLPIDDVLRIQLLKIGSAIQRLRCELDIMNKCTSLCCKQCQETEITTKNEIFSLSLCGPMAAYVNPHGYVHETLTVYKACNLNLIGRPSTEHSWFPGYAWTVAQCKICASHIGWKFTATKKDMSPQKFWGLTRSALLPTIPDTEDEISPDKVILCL

Structure (SMILES): CCN(c1cc(-c2ccc(CN3CCN(CCCCCCCOc4cccc5c4C(=O)N(C4CCC(=O)NC4=O)C5=O)CC3)cc2)cc(C(=O)NCc2c(C)cc(C)[nH]c2=O)c1C)C1CCOCC1 (stereo not given)
- Activity [1]: Active
- Activity [2]: Active
- Activity [3]: Active
- Activity (WSUDLCL2 [4]): inactive
- Activity [5]: Dose-Dependent Effect
- Activity [6]: inactive
- Activity [7]: Active
- Activity [8]: inactive
- Activity (Pfeiffer [9]): Active
- Activity (WSUDLCL2 [10]): inactive
- Activity [11]: Active
- Activity [12]: inactive
- Activity (Pfeiffer [13]): inactive
- Activity (NCI-H1299): Active
- inhibition (WSUDLCL2 [14]): Active
- Activity [15]: inactive
- Activity [16]: inactive
- Activity [17]: inactive
- Activity [18]: inactive
- Activity [19]: inactive
